Source: ChEMBL document CHEMBL2157923, “1,3-Azoles from ortho-naphthoquinones: synthesis of aryl substituted imidazoles and oxazoles and their potent activity against Mycobacterium tuberculosis” (Bioorg Med Chem, 2012)
Values after ≈ are worked out from the molar mass of the structure shown. Active and inactive are the calls of the source. The rule behind the calls is not given here.

Tests used:
Type in all cases: functional
[1] = test system: Mycobacterium tuberculosis; assay: Antimycobacterial activity against rifampicin-resistant Mycobacterium tuberculosis ATCC 35338 after 7 days by resazurin microtitre assay
Procedure, shortened: (§1)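 REMA MIC. Strains kept on Ogawa-Kudoh medium 14 days at 37 °C. Suspension vortexed and adjusted to McFarland tube 1 (3.2 × 10^6 cfu/mL), then diluted 1:20 in Middlebrook 7H9 with 10% OADC and glycerol. Compounds tested from 100 ug/mL down to 0.19 ug/mL. Incubated 7 days at 37 °C, resazurin added, 2 more days at 37 °C; colour change read.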

[2] = test system: Mycobacterium tuberculosis; assay: Antimycobacterial activity against isoniazid-resistant Mycobacterium tuberculosis ATCC 35822 after 7 days by resazurin microtitre assay; procedure, shortened: as §1
[3] = test system: Mycobacterium tuberculosis; assay: Antimycobacterial activity against rifampicin-resistant Mycobacterium tuberculosis; procedure, shortened: as §1

| SMILES | MIC ([1]; ATCC 35338, 168 h) | MIC ([2]; ATCC 35822, 168 h) | MIC [1] | MIC [2] | MIC [3] |
| --- | --- | --- | --- | --- | --- |
| CC1(C)CCc2c(c3ccccc3c3nc(-c4ccc(C#N)cc4)oc23)O1 | 4.4 µM (≈ 1.56 µg/mL) | 8.8 µM (≈ 3.12 µg/mL) |  |  |  |
| CC1(C)CCc2c(c3ccccc3c3nc(-c4ccccc4C#N)oc23)O1 | 17.6 µM (≈ 6.24 µg/mL) | 17.6 µM (≈ 6.24 µg/mL) |  |  |  |
| CC1(C)CCc2c(c3ccccc3c3nc(-c4ccc([N+](=O)[O-])cc4)[nH]c23)O1 |  | 4.2 µM (≈ 1.57 µg/mL) | inactive |  |  |
| CC1(C)CCc2c(c3ccccc3c3nc(-c4ccc(Br)cc4)[nH]c23)O1 |  |  | inactive | inactive |  |
| CC1(C)CCc2c(c3ccccc3c3nc(-c4cccc(F)c4)[nH]c23)O1 | 18 µM (≈ 6.24 µg/mL) | 18 µM (≈ 6.24 µg/mL) |  |  |  |
| CC1(C)CCc2c(c3ccccc3c3nc(-c4ccccc4[N+](=O)[O-])[nH]c23)O1 | 33.5 µM (≈ 12.5 µg/mL) | 16.7 µM (≈ 6.24 µg/mL) |  |  |  |
| CC1(C)CCc2c(c3ccccc3c3nc(-c4ccccc4Br)[nH]c23)O1 | 15.3 µM (≈ 6.23 µg/mL) | 15.3 µM (≈ 6.23 µg/mL) |  |  |  |
| Cc1ccc(-c2nc3c(o2)c2c(c4ccccc43)OC(C)(C)C2)cc1 |  | > 304 µM |  |  |  |
| CC1(C)CCc2c(c3ccccc3c3nc(-c4ccccc4C(F)(F)F)[nH]c23)O1 | 2 µM (≈ 0.793 µg/mL) | 4 µM (≈ 1.59 µg/mL) |  |  |  |
| CC1(C)CCc2c(c3ccccc3c3nc(-c4ccccn4)[nH]c23)O1 | 19 µM (≈ 6.26 µg/mL) | 19 µM (≈ 6.26 µg/mL) |  |  |  |
| CC1(C)CCc2c(c3ccccc3c3nc(-c4ccc(Cl)cc4)[nH]c23)O1 | 17.2 µM (≈ 6.24 µg/mL) | 17.2 µM (≈ 6.24 µg/mL) |  |  |  |
| CC1(C)CCc2c(c3ccccc3c3nc(-c4cccnc4)[nH]c23)O1 |  |  | inactive | inactive |  |
| CC1(C)CCc2c(c3ccccc3c3nc(-c4cc5ccccc5cn4)[nH]c23)O1 | ≤ 2 µM | ≤ 2 µM |  |  |  |
| CC1(C)CCc2c(c3ccccc3c3nc(-c4cccc(C#N)c4)oc23)O1 | 17.6 µM (≈ 6.24 µg/mL) | 17.6 µM (≈ 6.24 µg/mL) |  |  |  |
| CC1(C)Cc2c(c3ccccc3c3nc(-c4ccc([N+](=O)[O-])cc4)oc23)O1 |  | > 278 µM |  |  |  |
| C=CCC1Cc2c(c3ccccc3c3nc4ccccc4nc23)OC1(C)C (stereo not given) |  |  |  |  | 0.78 µg/mL (≈ 2.2 µM) |
| CC1(C)CCc2c(c3ccccc3c3nc(-c4cccc(C#N)c4)[nH]c23)O1 |  |  | inactive | inactive |  |

| SMILES | MIC ([1]; ATCC 35338, 168 h) | MIC ([2]; ATCC 35822, 168 h) | MIC [1] | MIC [2] | MIC [3] |
| --- | --- | --- | --- | --- | --- |
| CC1(C)Cc2c(c3ccccc3c3nc(-c4ccccc4)[nH]c23)O1 | 318 µM (≈ 100 µg/mL) | > 318 µM |  |  |  |
| C=CCC1=C(O)C(=O)c2ccccc2C1=O | 117 µM (≈ 25 µg/mL) | 467 µM (≈ 100 µg/mL) |  |  |  |
| Cc1ccc(-c2nc3c([nH]2)c2c(c4ccccc43)OC(C)(C)C2)cc1 | 304 µM (≈ 100 µg/mL) | > 304 µM |  |  |  |
| CC1(C)CCc2c(c3ccccc3c3nc(-c4ccccc4)[nH]c23)O1 | > 304 µM | 38 µM (≈ 12.5 µg/mL) |  |  |  |
| CC1(C)CCc2c(c3ccccc3c3nc(-c4cccc([N+](=O)[O-])c4)[nH]c23)O1 |  |  | inactive | inactive |  |
| CC1CC2=C(O1)c1ccccc1C(=O)C2=O (stereo not given) |  |  | inactive | inactive |  |
| CC1(C)CCc2c(c3ccccc3c3nc(-c4ccc(C#N)cc4)[nH]c23)O1 |  |  | inactive | inactive |  |
| CC1Cc2c(c3ccccc3c3nc(-c4ccc([N+](=O)[O-])cc4)oc23)O1 (stereo not given) | 289 µM (≈ 100 µg/mL) | > 289 µM |  |  |  |
| CC1(C)CCc2c(c3ccccc3c3nc(-c4ccc(F)cc4)[nH]c23)O1 | 18 µM (≈ 6.24 µg/mL) | 18 µM (≈ 6.24 µg/mL) |  |  |  |
| CC1(C)CCc2c(c3ccccc3c3nc(-c4cccc(C(F)(F)F)c4)[nH]c23)O1 | 4 µM (≈ 1.59 µg/mL) | 4 µM (≈ 1.59 µg/mL) |  |  |  |
| CO[C@H]1/C=C/O[C@@]2(C)Oc3c(C)c(O)c4c(O)c(c(/C=N/N5CCN(C)CC5)c(O)c4c3C2=O)NC(=O)/C(C)=C\C=C\[C@H](C)[C@H](O)[C@@H](C)[C@@H](O)[C@@H](C)[C@H](OC(C)=O)[C@@H]1C [RIFAMPIN] | > 4.8 µM | ≤ 0.1 µM |  |  |  |
| Cc1ccccc1-c1nc2c([nH]1)c1c(c3ccccc32)OC(C)(C)CC1 | 4.5 µM (≈ 1.54 µg/mL) | 4.5 µM (≈ 1.54 µg/mL) |  |  |  |
| CC1(C)CCc2c(c3ccccc3c3nc(-c4cccc(Br)c4)[nH]c23)O1 | 15.3 µM (≈ 6.23 µg/mL) | 15.3 µM (≈ 6.23 µg/mL) |  |  |  |
| CC1(C)CCc2c(c3ccccc3c3nc(-c4ccc(C(F)(F)F)cc4)[nH]c23)O1 |  |  | inactive | inactive |  |
| NNC(=O)c1ccncc1 [ISONIAZID] | ≤ 0.4 µM | 7.3 µM (≈ 1 µg/mL) |  |  |  |
| CC1(C)CCc2c(c3ccccc3c3nc(-c4cnc5ccccc5c4)[nH]c23)O1 |  |  | inactive | inactive |  |
| COc1ccccc1-c1nc2c([nH]1)c1c(c3ccccc32)OC(C)(C)CC1 | 17.4 µM (≈ 6.24 µg/mL) | 17.4 µM (≈ 6.24 µg/mL) |  |  |  |
